The source made the active and inactive calls. The calls are words filed in the database; no cut-off is given here.

The target in data set [1] is 5-hydroxytryptamine receptor 2A (Homo sapiens) (UniProt P28223). The data set is described as follows: Inhibition of Serotonin 5HT2A receptor at 4 uM. In short, it runs like this:
(§1)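 Single-concentration screen within a 69-target selectivity panel. The test concentration was 4 μM, a level set by the compound's limited aqueous solubility.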

The target of data set [2] is 5-hydroxytryptamine receptor 7 (Homo sapiens) (UniProt P34969). The data set is described as follows: Inhibition of Serotonin 5HT7 receptor at 4 uM. Summed up:
as §1

For data set [3], the species on record is Rattus norvegicus. The data set is described as follows: Metabolic stability in rat assessed as […] of isopentyl group. The data set is classed as ADME, organism-based. Conditions: in vivo.
Data set [4] is filed under the species Rattus norvegicus. The data set is described as follows: Metabolic stability in rat assessed as demethylation of one or both methoxy group. It counts as ADME, organism-based. Conditions: in vivo.
The nature of data set [5]: Inhibition of Sodium channel site 2 at 4 uM. In short, it runs like this: as §1
The nature of data set [6]: Inhibition of phosphodiesterase 3 at 4 uM. Summed up: as §1
The test system of data set [7] is Rattus norvegicus. The data set can be described thus: Toxicity in Sprague-Dawley rat assessed as effect on horizontal movement at 30 mg/kg, po measured after 3 hrs for 1 hr. The data set is classed as organism-based. The arrangement: dose 30 mg/kg, route oral. Conditions: in vivo. Summed up:
(§2)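 Rats not habituated to the test environment, dosed orally at 3, 10 and 30 mg/kg. Spontaneous locomotor activity recorded after dosing: horizontal activity as movement time, plus vertical activity (rearing). Test run to exclude sedation.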

For data set [8], the system named is Rattus norvegicus. The data set can be described thus: Toxicity in Sprague-Dawley rat assessed as effect on vertical activity at 3 mg/kg, po measured after 3 hrs for 1 hr. It counts as organism-based. The arrangement: dose 3 mg/kg, route oral. Conditions: in vivo. In short, it runs like this:
as §2

The nature of data set [9]: Inhibition of adenosine transporter at 4 uM. Summed up: as §1
The target of data set [10] is Type-2 angiotensin II receptor (Homo sapiens) (UniProt P50052). The data set can be described thus: Inhibition of angiotensin AT2 receptor at 4 uM. In short, it runs like this: as §1
In data set [11] the target is Cannabinoid receptor 1 (Homo sapiens) (UniProt P21554). The data set can be described thus: Inhibition of cannabinoid CB1 receptor at 4 uM. In short, it runs like this:
as §1

The nature of data set [12]: Inhibition of GABA-B at 4 uM. Summed up:
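Selectivity panel of 69 targets, test compound at 4 μM, a level set by aqueous solubility limits; percent inhibition recorded per target.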

The target of data set [13] is T1, Corticotropin-releasing factor receptor 1 (Homo sapiens, UniProt P34998).
T1 sequence (P34998 whole entry): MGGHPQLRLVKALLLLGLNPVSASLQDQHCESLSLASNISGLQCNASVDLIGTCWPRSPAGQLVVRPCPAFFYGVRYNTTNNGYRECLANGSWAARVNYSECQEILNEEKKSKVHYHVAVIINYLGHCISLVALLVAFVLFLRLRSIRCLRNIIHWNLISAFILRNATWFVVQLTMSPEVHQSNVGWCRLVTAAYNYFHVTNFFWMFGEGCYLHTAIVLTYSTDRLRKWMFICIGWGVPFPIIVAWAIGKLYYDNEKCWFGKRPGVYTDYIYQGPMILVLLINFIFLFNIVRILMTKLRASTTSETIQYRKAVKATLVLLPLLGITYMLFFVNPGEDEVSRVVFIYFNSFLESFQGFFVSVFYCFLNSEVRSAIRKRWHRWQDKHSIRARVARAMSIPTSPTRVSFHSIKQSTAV
The data set is described as follows: Displacement of [125I]-sauvagine from human CRF-1 receptor expressed in human IMR-32 cells after 2 hrs by scintillation counting. It counts as cell-based. Summed up:
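Competition binding against 125I-sauvagine on membrane preparations from IMR-32 human neuroblastoma cells, which express CRF-1 endogenously. Modified from a published method.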
For orientation: Loss of bound radioactivity is the signal in a displacement assay; it reports binding, not function.

Data set [14] is described as follows: Half life in rat microsomes. The data set is classed as ADME, Microsome. Summed up: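 Stability in human or rat liver microsomes; half-life (T1/2, min) of compound turnover reported.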
Data set [15] can be described thus: Bioavailability in rat at 1 mg/kg, […]. It counts as ADME, organism-based. Conditions: in vivo. In short, it runs like this:
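Rat PK with paired iv and oral dosing, vehicle 2% Vitamin E TPGS. Clearance and Vss from the iv arm; oral bioavailability F from comparing exposure after oral and iv doses.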

The target of data set [16] is Corticotropin-releasing factor receptor 1 (Homo sapiens) (UniProt P34998). Conditions: IMR-32, 10 uM.

5-hydroxytryptamine receptor 7 (Homo sapiens), sequence (P34969 whole entry): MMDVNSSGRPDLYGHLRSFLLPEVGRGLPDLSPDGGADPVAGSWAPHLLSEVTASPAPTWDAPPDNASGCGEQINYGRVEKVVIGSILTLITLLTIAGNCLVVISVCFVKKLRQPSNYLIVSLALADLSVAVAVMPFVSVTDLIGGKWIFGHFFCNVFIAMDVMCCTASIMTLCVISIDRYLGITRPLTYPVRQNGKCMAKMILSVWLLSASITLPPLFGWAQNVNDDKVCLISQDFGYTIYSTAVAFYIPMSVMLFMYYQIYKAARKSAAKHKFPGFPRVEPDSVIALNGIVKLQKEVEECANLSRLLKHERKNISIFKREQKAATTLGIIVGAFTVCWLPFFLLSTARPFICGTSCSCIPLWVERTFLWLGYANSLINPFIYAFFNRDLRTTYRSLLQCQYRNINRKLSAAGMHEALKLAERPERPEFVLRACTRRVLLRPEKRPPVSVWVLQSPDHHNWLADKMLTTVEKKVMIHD
5-hydroxytryptamine receptor 2A (Homo sapiens), sequence (P28223 whole entry): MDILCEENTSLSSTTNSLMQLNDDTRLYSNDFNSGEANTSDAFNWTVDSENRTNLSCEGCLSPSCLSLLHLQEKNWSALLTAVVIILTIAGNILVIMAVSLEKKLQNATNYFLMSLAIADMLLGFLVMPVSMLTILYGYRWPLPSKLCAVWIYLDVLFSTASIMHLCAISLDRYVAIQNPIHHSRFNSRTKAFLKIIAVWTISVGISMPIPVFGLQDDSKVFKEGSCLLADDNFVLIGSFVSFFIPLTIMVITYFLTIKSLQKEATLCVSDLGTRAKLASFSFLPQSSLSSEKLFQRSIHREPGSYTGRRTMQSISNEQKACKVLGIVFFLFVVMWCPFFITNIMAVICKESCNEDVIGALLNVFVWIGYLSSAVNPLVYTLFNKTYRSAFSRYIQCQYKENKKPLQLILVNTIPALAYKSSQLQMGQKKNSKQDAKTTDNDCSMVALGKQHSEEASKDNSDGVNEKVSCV
Type-2 angiotensin II receptor (Homo sapiens), sequence (P50052 whole entry): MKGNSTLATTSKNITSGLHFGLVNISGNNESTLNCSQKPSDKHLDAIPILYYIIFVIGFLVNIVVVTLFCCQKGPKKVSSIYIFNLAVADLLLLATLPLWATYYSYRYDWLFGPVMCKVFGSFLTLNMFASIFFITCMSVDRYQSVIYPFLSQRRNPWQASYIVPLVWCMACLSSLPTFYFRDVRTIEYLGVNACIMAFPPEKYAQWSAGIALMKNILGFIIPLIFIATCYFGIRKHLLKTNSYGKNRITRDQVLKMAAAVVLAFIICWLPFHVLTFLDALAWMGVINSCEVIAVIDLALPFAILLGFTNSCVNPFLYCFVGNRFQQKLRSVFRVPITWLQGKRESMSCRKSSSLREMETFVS
Cannabinoid receptor 1 (Homo sapiens), sequence (P21554 whole entry): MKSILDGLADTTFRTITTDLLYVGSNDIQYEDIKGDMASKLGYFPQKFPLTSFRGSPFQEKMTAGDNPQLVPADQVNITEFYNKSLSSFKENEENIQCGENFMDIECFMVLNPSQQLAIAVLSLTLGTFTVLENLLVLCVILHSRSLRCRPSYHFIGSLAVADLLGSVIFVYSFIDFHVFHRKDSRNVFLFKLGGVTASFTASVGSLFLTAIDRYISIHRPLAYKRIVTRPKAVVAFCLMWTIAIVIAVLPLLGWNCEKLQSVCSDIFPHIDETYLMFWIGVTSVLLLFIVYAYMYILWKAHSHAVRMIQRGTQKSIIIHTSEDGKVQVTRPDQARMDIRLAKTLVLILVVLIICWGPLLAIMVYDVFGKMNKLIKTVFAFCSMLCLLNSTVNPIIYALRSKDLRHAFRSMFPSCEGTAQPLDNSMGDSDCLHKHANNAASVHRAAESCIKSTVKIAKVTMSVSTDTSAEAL

In the case of `CCC(CC)Nc1nc(C)c(-c2ccc(OC(F)(F)F)cc2OC)nc1OC`, the inhibition in data set [1], in [2], in data set [5], in [6], in [9] and in [10] was more than 16% throughout. The inhibition in data set [11] and in [12] was more than 16% each time. Besides, the Stability entry in the data set filed under Rattus norvegicus [3] and in the data set listed under Rattus norvegicus [4] was “Unstable” each time. In addition, the Activity result in the data set with Rattus norvegicus [7] and with Rattus norvegicus [8] was “Non-toxic” in each case. For the same compound, the Ki in data set [13] worked out at 1 nM. The same compound yielded a half-life in data set [14] of 2 h. The compound further gave a bioavailability in [15] of 45%. In addition, the inhibition entry in data set [16] was “inactive”.

Usually inhibition stands for the relative decrease from the control value, in per cent. Usually Ki stands for the dissociation constant of the complex between target and ligand, obtained from inhibition or displacement. A high value points to a looser hold on the target. The half-life is the time in which the quantity being followed falls by half. High values mean slow decline, low ones rapid decline. In general, bioavailability refers to dose-corrected exposure relative to a reference, in per cent.
